ChEMBL document CHEMBL1123678, “Octahydropyrazino[2',3':3,4]pyrido[1,2-a]indoles. A new class of potent antihypertensive agents” (1987)
Calls of active or inactive are those of the source. The calls are words filed in the database; no cut-off is given here.

How the values were obtained:
Rattus norvegicus [1] = experiment: Antihypertensive activity was determined in cannulated spontaneously hypertensive rats(SHR) and maximum decrease of mean arterial blood pressure (MABP) at 10 mg/kg oral dose; assay type: functional, Artery
Procedure, shortened: (§1)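 Cannulated SHR given compound by gastric gavage in 0.5% methylcellulose (5 mL/kg), doses 0.1–50 mg/kg, 4–8 animals per dose, after 1-h equilibration. MABP recorded for 4 h; maximal % decrease reported with time to peak effect. Significance by two-way analysis of variance.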

Rattus norvegicus [2] = experiment: Antihypertensive activity was determined in cannulated spontaneously hypertensive rats(SHR) and maximum decrease of mean arterial blood pressure (MABP) at 5 mg/kg oral dose; assay type: functional, Artery; procedure, shortened: as §1
Rattus norvegicus [3] = experiment: Vasopressor responses to epinephrine as a measure of the alpha-1-adrenoceptor blocking activity at 10 mg/kg administered orally was reported to have no change; assay type: functional, organism-based; design: dose 10 mg/kg
Rattus norvegicus [4] = experiment: Vasopressor responses to epinephrine as a measure of the alpha-1-adrenoceptor blocking activity at 2.5 mg/kg administered orally was reported to be reversed; assay type: functional, organism-based; design: dose 2.5 mg/kg
Rattus norvegicus [5] = experiment: Vasopressor responses to epinephrine as a measure of the alpha-1-adrenoceptor blocking activity at 10 mg/kg administered orally was reported to be reversed; assay type: functional, organism-based; design: dose 10 mg/kg
Rattus norvegicus [6] = experiment: Antihypertensive activity was determined in cannulated spontaneously hypertensive rats(SHR) and heart rate response was reported to reduce by 10-25% after 4 hr at a peroral dose of 0.25 mg/kg; assay type: functional, organism-based; design: dose 0.25 mg/kg
Rattus norvegicus [7] = experiment: Antihypertensive activity was determined in cannulated spontaneously hypertensive rats(SHR) and maximum decrease of mean arterial blood pressure (MABP) at 2.5 mg/kg oral dose; assay type: functional, Artery; procedure, shortened: as §1
Rattus norvegicus [8] = experiment: Antihypertensive activity was determined in cannulated spontaneously hypertensive rats(SHR) and heart rate response was reported to reduce by 10-25% after 4 hr at a peroral dose of 2.5 mg/kg; assay type: functional, organism-based; design: dose 2.5 mg/kg
Rattus norvegicus [9] = experiment: Antihypertensive activity was determined in cannulated spontaneously hypertensive rats(SHR) and maximum decrease of mean arterial blood pressure (MABP) at 1 mg/kg oral dose; assay type: functional, Artery; procedure, shortened: as §1
Rattus norvegicus [10] = experiment: Antihypertensive activity was determined in cannulated spontaneously hypertensive rats(SHR) and heart rate response was reported to reduce by 10-25% after 4 hr at a peroral dose of 1.0 mg/kg; assay type: functional, organism-based; design: dose 1 mg/kg
Rattus norvegicus [11] = experiment: Vasopressor responses to epinephrine as a measure of the alpha-1-adrenoceptor blocking activity at 1 mg/kg administered orally was reported to be reversed; assay type: functional, organism-based; design: dose 1 mg/kg
Rattus norvegicus [12] = experiment: Vasopressor responses to epinephrine as a measure of the alpha-1-adrenoceptor blocking activity at 0.25 mg/kg administered orally was reported to be reversed; assay type: functional, organism-based; design: dose 0.25 mg/kg
Rattus norvegicus [13] = experiment: Antihypertensive activity was determined in cannulated spontaneously hypertensive rats(SHR) and maximum decrease of mean arterial blood pressure (MABP) at 25 mg/kg oral dose; assay type: functional, Artery; procedure, shortened: as §1
Rattus norvegicus [14] = experiment: Antihypertensive activity was determined in cannulated spontaneously hypertensive rats(SHR) and marked bradycardia was reported at a dose of 50 mg/kg; assay type: functional, organism-based; design: dose 50 mg/kg
Rattus norvegicus [15] = experiment: Vasopressor responses to epinephrine as a measure of the alpha-1-adrenoceptor blocking activity at 25 mg/kg administered orally was reported to have no change; assay type: functional, organism-based; design: dose 25 mg/kg
Rattus norvegicus [16] = experiment: Antihypertensive activity was determined in cannulated spontaneously hypertensive rats(SHR) and maximum decrease of mean arterial blood pressure (MABP) at 50 mg/kg oral dose; assay type: functional, Artery; procedure, shortened: as §1
Rattus norvegicus [17] = experiment: Vasopressor responses to epinephrine as a measure of the alpha-1-adrenoceptor blocking activity at 50 mg/kg administered orally was reported to be antagonized; assay type: functional, organism-based; design: dose 50 mg/kg
Rattus norvegicus [18] = experiment: Antihypertensive activity was determined in cannulated spontaneously hypertensive rats(SHR) and maximum decrease of mean arterial blood pressure (MABP) at 0.5 mg/kg oral dose; assay type: functional, Artery; procedure, shortened: as §1
Rattus norvegicus [19] = experiment: Vasopressor responses to epinephrine as a measure of the alpha-1-adrenoceptor blocking activity at 0.5 mg/kg administered orally was reported to be antagonized; assay type: functional, organism-based; design: dose 0.5 mg/kg
Rattus norvegicus [20] = experiment: Antihypertensive activity was determined in cannulated spontaneously hypertensive rats(SHR) and heart rate response was reported to reduce by 10-25% after 4 hr at a peroral dose of 10 mg/kg; assay type: functional, organism-based; design: dose 10 mg/kg
Rattus norvegicus [21] = experiment: Antihypertensive activity was determined in cannulated spontaneously hypertensive rats(SHR) and heart rate response was reported to reduce by 10-25% after 4 hr at a peroral dose of 5 mg/kg; assay type: functional, organism-based; design: dose 5 mg/kg
Rattus norvegicus [22] = experiment: Vasopressor responses to epinephrine as a measure of the alpha-1-adrenoceptor blocking activity at 1 mg/kg administered orally was reported to be antagonized; assay type: functional, organism-based; design: dose 1 mg/kg
Rattus norvegicus [23] = experiment: Antagonism of vasopressor responses to epinephrine as a measure of the alpha-1-adrenoceptor blocking activity at 5 mg/kg administered orally was reported to be reversed; assay type: functional, organism-based; design: dose 5 mg/kg
Rattus norvegicus [24] = experiment: Vasopressor responses to epinephrine as a measure of the alpha-1-adrenoceptor blocking activity at 10 mg/kg administered orally was reported to be antagonized; assay type: functional, organism-based; design: dose 10 mg/kg
Rattus norvegicus [25] = experiment: Antihypertensive activity was determined in cannulated spontaneously hypertensive rats(SHR) and marked bradycardia was reported at a dose of 10 mg/kg; assay type: functional, organism-based; design: dose 10 mg/kg

Compound	Decrease in MABP (Rattus norvegicus [1]) [%]	Decrease in MABP (Rattus norvegicus [2]) [%]	Activity (Rattus norvegicus [4])	Activity (Rattus norvegicus [5])	Decrease in MABP (Rattus norvegicus [7]) [%]	Decrease in MABP (Rattus norvegicus [9]) [%]	Decrease in MABP (Rattus norvegicus [16]) [%]	further results
Cc1c2n(c3ccccc13)CCC1C2N(C)CCN1C (stereo not given)	23	13	–	–	–	–	–	–
Cc1c2n(c3ccccc13)CCC1C2NCCN1CCOc1ccccc1 (stereo not given)	7	–	–	–	–	–	–	Activity (Rattus norvegicus [3]): inactive
CCN1CCN(C(C)C)C2CCn3c(c(C)c4ccccc43)C21 (stereo not given)	56	–	Vasopressor response reversed	Vasopressor response reversed	52	40	–	HR (Rattus norvegicus [6]): Heart rate response was reported to reduce by 10-25% after 4 hr at a peroral dose of 0.25 mg/kg; HR (Rattus norvegicus [8]): Heart rate response was reported to reduce by 10-25% after 4 hr at a peroral dose of 0.25 mg/kg; HR (Rattus norvegicus [10]): Heart rate response was reported to reduce by 10-25% after 4 hr at a peroral dose of 0.25 mg/kg; Activity (Rattus norvegicus [11]): Vasopressor response reversed; Activity (Rattus norvegicus [12]): Vasopressor response reversed
Br.Br.CCN1CCNC2c3c(C)c4ccccc4n3CCC21 (stereo not given)	23	–	–	–	–	–	31	Decrease in MABP (Rattus norvegicus [13]): 26%; HR (Rattus norvegicus [14]): Heart rate response was reported to reduce by 10-25% after 4 hr at a peroral dose of 25 mg/kg; Activity (Rattus norvegicus [15]): inactive; Activity (Rattus norvegicus [17]): Vasopressor response antagonized; Activity (Rattus norvegicus [3]): inactive
CCN1CCN(C(C)C)C2CCn3c(c(C)c4cc(OC)ccc43)C21.Cl.Cl (stereo not given)	–	33	–	–	–	–	43	Decrease in MABP (Rattus norvegicus [18]): 8%; HR (Rattus norvegicus [14]): Heart rate response was reported to reduce by 10-25% after 4 hr at a peroral dose of 5.0 mg/kg; Activity (Rattus norvegicus [19]): Vasopressor response antagonized
CCN1CCN(C(C)C)C2CCn3c(c(C)c4cc(Br)ccc43)C21.Cl.Cl (stereo not given)	–	–	–	–	–	–	20	–
CCN1CCN(CC)C2c3c(C)c4cc(Br)ccc4n3CCC21.Cl (stereo not given)	15	–	–	Vasopressor response reversed	–	–	–	–
Br.CCCN1CCN(CCC)C2c3c(C)c4ccccc4n3CCC21 (stereo not given)	18	12	Antagonism reversed	Antagonism reversed	16	13	–	HR (Rattus norvegicus [20]): Heart rate response was reported to reduce by 10-25% after 4 hr at a peroral dose of 1.0 mg/kg; HR (Rattus norvegicus [8]): Heart rate response was reported to reduce by 10-25% after 4 hr at a peroral dose of 1.0 mg/kg; HR (Rattus norvegicus [21]): Heart rate response was reported to reduce by 10-25% after 4 hr at a peroral dose of 1.0 mg/kg; Activity (Rattus norvegicus [22]): Antagonism reversed; HR (Rattus norvegicus [10]): Heart rate response was reported to reduce by 10-25% after 4 hr at a peroral dose of 1.0 mg/kg; Activity (Rattus norvegicus [23]): Antagonism reversed
Cc1c2n(c3ccccc13)CCC1C2NCCN1C(C)C.Cl.Cl (stereo not given)	12	–	–	–	–	–	–	Activity (Rattus norvegicus [24]): Vasopressor response antagonized
Br.CCCN1CCN(C(C)C)C2CCn3c(c(C)c4ccccc43)C21 (stereo not given)	40	–	Vasopressor response reversed	Vasopressor response reversed	25	19	–	Activity (Rattus norvegicus [11]): Vasopressor response reversed; HR (Rattus norvegicus [25]): Heart rate response was reported to reduce by 10-25% after 4 hr at a peroral dose of 1.0 mg/kg
